Experimental data taken from ChEMBL document CHEMBL1136441, “The design and synthesis of novel orally active inhibitors of AP-1 and NF-kappaB mediated transcriptional activation. SAR of in vitro and in vivo studies” (Bioorg Med Chem Lett, 2003).

Legend:
[1] = Inhibition of AP-1 and NF-kB mediated transcriptional activation in Jurkat T-cells; type: functional, cell-based; settings: Homo sapiens
How it was run: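 Jurkat T-cell luciferase reporter lines, stably transfected with either an NF-kB site (MHC promoter) fused to a minimal SV-40 promoter, or an AP-1 site (collagenase promoter). Cells at 1×10⁶/mL in medium with 10% serum-plus were plated 18 h ahead. Compound in 0.2% DMSO/H₂O was added for 0.5 h at 37 °C, then PMA plus PHA (1 ug/mL) for 5 h. Lysate luminescence was read; IC50 is 50% of control luciferase.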

[2] = test system: Caco-2; test: Caco-2 permeability coefficient value was determined

SMILES	IC50 [1]	Pc [2]
CC1=CC(=O)N(Nc2nc(C(F)(F)F)nc3cc(N4CCCCC4)ccc23)C1=O	200 nM	
CC1=CC(=O)N(Nc2nc(C(F)(F)F)nc3ccccc23)C1=O	100 nM	
CC1=CC(=O)N(Nc2nc(C(F)(F)F)nc3ccc(S(C)(=O)=O)cc23)C1=O	9000 nM	
COc1ccc2nc(C(F)(F)F)nc(NN3C(=O)C=C(C)C3=O)c2c1	30 nM	
COc1ccc2c(NN3C(=O)C=C(C)C3=O)nc(-c3cccs3)nc2c1	20 nM	
COc1cccc2c(NN3C(=O)C=C(C)C3=O)nc(-c3cccs3)nc12	50 nM	
CC1=CC(=O)N(Nc2nc(-c3cccs3)nc3ccccc23)C1=O	60 nM	
COc1cc2nc(-c3cccs3)nc(NN3C(=O)C=C(C)C3=O)c2cc1OC	50 nM	
CC1=CC(=O)N(Nc2nc(-c3cccs3)nc3ccc(Cl)cc23)C1=O	20 nM	
CC1=CC(=O)N(Nc2nc(C(F)(F)F)nc3ccc(O)cc23)C1=O	100 nM	
CC1=CC(=O)N(Nc2nc(-c3cccs3)nc3cccc(F)c23)C1=O	50 nM	
COc1cccc2nc(C(F)(F)F)nc(NN3C(=O)C=C(C)C3=O)c12	10 nM	1.49 ×10⁻⁶ cm/s
CC1=CC(=O)N(Nc2nc(-c3cccs3)nc3cccc(C)c23)C1=O	20 nM	
CC1=CC(=O)N(Nc2nc(-c3cccs3)nc3cc(N4CCOCC4)ccc23)C1=O	200 nM	
CSc1ccc2nc(C(F)(F)F)nc(NN3C(=O)C=C(C)C3=O)c2c1	80 nM	
CC1=CC(=O)N(Nc2nc(-c3ccccc3)nc3ccccc23)C1=O	100 nM	
COc1cc2c(NN3C(=O)C=C(C)C3=O)nc(-c3cccs3)nc2c(OC)c1OC	40 nM	
CC1=CC(=O)N(Nc2nc(C(F)(F)F)nc3ccc([S+](C)[O-])cc23)C1=O (stereo not drawn)	1000 nM	
CC1=CC(=O)N(Nc2nc(C(F)(F)F)nc3cccc(C)c23)C1=O	400 nM	
CC1=CC(=O)N(Nc2nc(-c3cccs3)nc3cc(N(C)C)ccc23)C1=O	40 nM	1.41 ×10⁻⁶ cm/s
CC1=CC(=O)N(Nc2nc(C(F)(F)F)nc3cc(N(C)C)ccc23)C1=O	20 nM	1.68 ×10⁻⁶ cm/s
COc1ccc2nc(-c3cccs3)nc(NN3C(=O)C=C(C)C3=O)c2c1	3 nM	1.62 ×10⁻⁶ cm/s
COc1cccc2nc(-c3cccs3)nc(NN3C(=O)C=C(C)C3=O)c12 [AS-602868]	8 nM	14.1 ×10⁻⁶ cm/s
